# N-glyco inh: N-linked glycosylation inhibition; D54 ERlucT glycosylation luciferase reporter, 24 h; percent of 100 nM tunicamycin response; actives 0.23% (n = 360,000); reporter increase, % at 12.5 µM;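 active means mean luciferase reporter signal, scaled so untreated is 0 and the glycosylation-blocking control 100, at or above a set limit in every replicate; inconclusive means mean reaches the limit but not every replicate does; inactive means mean below the limit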;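 further: luciferase carries N-glycosylation sites so blocking glycosylation raises the light; 0% = median of neutral control wells and 100% = median of 100 nM tunicamycin wells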
# ALR inh: blocks human ALR sulfhydryl oxidase activity; P55789; purified ALR, DTT oxidation, H2O2 HRP-luminol luminescence; inhibition, % (test concentration not listed); actives 3.8% (n = 290,000);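 active means mean replicate inhibition above about 79%, with every replicate also reaching it, limit read from the data; inconclusive means only one of the two criteria met; inactive means mean below limit and not every replicate reaching it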
# Target sequence (P55789 whole entry, looked up): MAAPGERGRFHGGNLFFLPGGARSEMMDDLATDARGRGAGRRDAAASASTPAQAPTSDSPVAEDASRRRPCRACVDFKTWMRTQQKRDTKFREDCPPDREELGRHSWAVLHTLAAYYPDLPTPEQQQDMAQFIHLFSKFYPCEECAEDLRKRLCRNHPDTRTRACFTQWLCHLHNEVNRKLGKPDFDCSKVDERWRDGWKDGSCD
# T cell modulator: modulates CD8 T cell binding to vesicles; AID 2052; 2C CD8+ T cell-vesicle binding, flow cytometry; hits give low values; response (vesicle binding), % at 7 µM; actives 0.068% (n = 330,000);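 active means response, share of CD8 T cells binding vesicles, and their 90th percentile fluorescence all below set limits, cut at about 80% in these data, passing the limit was not always enough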;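 further: values below 100% mean blocked vesicle binding to the CD8+ T cells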
#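 Assay system – 2C mouse CD8+ T cells · Also added – QL9-loaded Drosophila micro-vesicles · Timing – Cell–vesicle co-incubation 1.5 h at 37 °C, staining 20 min on ice · Signal – flow cytometry of vesicle-bound cells · Measure – percent CD8+ FL2 mean versus row control · Controls – Peptide-free naked vesicles (low) and QL9 vesicles with 0.7% DMSO vehicle (high)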
# * = called active by the depositor; i = inactive; ? = inconclusive; nt = not tested or not shown. The entries come from a sample that favours hits as a whole.
SMILES,N-glyco inh,ALR inh,T cell modulator
Cc1ccc(S(=O)(=O)N2CCOCC2)cc1C(=O)OCC(=O)c1c(N)n(C)c(=O)n(C)c1=O,0,nt,579
Cc1ccccc1NC(=O)CC(=O)Nc1ccccc1C,4,3,184
Nc1cc(=O)[nH]c(SCC(=O)Nc2ccc(S(=O)(=O)N3CCOCC3)cc2)n1,1,32,216
CCC(=O)OCCNc1cc(Sc2nc3ccccc3s2)c2nonc2c1[N+](=O)[O-],8,-22,188
Cc1nc(-c2cccc(N)c2)cs1,0,99*,487
COc1ccc(N2CCN(C(CNC(=O)C(C)C)c3ccc4c(c3)OCO4)CC2)cc1 (stereo not drawn),1,86*,i
CCCNC(=O)c1cc(-c2ccco2)on1,81*,3,534
CN1CCN(c2ccccc2NC(=O)COc2ccc(Cl)cc2)CC1,-4,-6,157
O=C(O)COc1ccccc1/C=C1\C(=O)Nc2ccc(Br)cc21,1,98*,464
CCCc1ccc(-c2cc(NC(=O)CSc3nnc(N)s3)n(-c3ccccc3)n2)cc1,-9,nt,151
O=C(COC(=O)/C=C/c1cnc2ccccc2n1)NCC(F)(F)F,5,91*,368
Cc1cc(C)c(C(=O)NC2CC(C)(C)Cc3c2cnn3-c2ccccc2)o1 (stereo not drawn),-3,87*,261
CCc1nc2c(OCc3cc(Cl)cc(Cl)c3)cccn2c1N(C)C(=O)c1ccccc1F,0,nt,nt
Cc1ccc(-c2nn(-c3ccccc3)cc2C2CC(c3cccs3)=NN2C(=O)CCC(=O)O)cc1 (stereo not drawn),0,9,168
COc1cc(-c2c(C#N)c(=O)[nH]c3c2c(C)nn3-c2ccccc2)ccc1O,2,99*,554
CCN(c1ccc(NC(=O)COC(=O)CCc2cc(OC)c(OC)c(OC)c2)cc1)C(C)C,2,nt,nt
O=C(c1ccccn1)N1CCN(S(=O)(=O)c2cccc(Br)c2)CC1,-2,0,591
CC(=O)Nc1ccc(/C=N\NC(=O)CNS(=O)(=O)c2ccc([N+](=O)[O-])cc2)cc1,0,-18,249
CCN(C(=S)NC(=O)C1CC1)c1ccccc1,0,-3,721
COc1cccc(C2c3[nH]c4ccccc4c3C[C@H]3C(=O)N(CCCCCO)CC(=O)N23)c1 (stereo partly drawn),2,98*,154
COc1cc(/C=C(\C#N)C(=O)N2CCOCC2)cc(Br)c1O,2,47,466
COc1ccc(/C=C2/N=C3CCCCCN3C2=O)cc1,-2,-2,236
Cc1nn(C(C)C(=O)NCCCc2ccccc2)c(=O)c2nn(-c3ccccc3)c(C)c12 (stereo not drawn),-1,-1,237
C[C@H](CO)N1C[C@H](C)[C@@H](CN(C)C(=O)Nc2ccc(F)cc2)Oc2ncc(-c3ccc(F)cc3)cc2C1=O,3,nt,nt
CN(C)CCCNS(=O)(=O)c1cc(Cl)ccc1Cl,3,-4,318
SMILES,N-glyco inh,ALR inh,T cell modulator
Cc1c(CN2CCCC(C(=O)c3cccc(OC(C)C)c3)C2)c(=O)n(-c2ccccc2)n1C (stereo not drawn),-1,-2,383
Cc1ccc(-c2c(CC(=O)O)c(C)nc3sc4c(c23)CCCC4)cc1,2,-2,186
Cc1ccc(OCC(=O)Sc2ccc(C)cc2)cc1,2,100*,254
CC1OC2CC(=O)OC2C2=C1C(=O)c1c(O)cccc1C2=O (stereo not drawn),-24,nt,nt
O=C(c1ccccc1Nc1ccc(SC(F)F)cc1)N1CCCCC1,-2,nt,309
CN(C)c1ccc(C=C2SC(=S)NC2=O)cc1,-4,nt,nt
CCOC(=O)C1CCN(S(=O)(=O)c2cccc(-c3csc(C)n3)c2)CC1,0,99*,225
O=C(Nc1nc2ccccc2s1)C1CCCO1 (stereo not drawn),-7,2,781
CC(=O)Nc1ccccc1NC(=O)c1cccc2ccccc12,-1,nt,323
COc1ccc(CNC(=O)COC(=O)/C=C/c2cccc(Br)c2)cc1OC,1,1,449
COC1=C/C(=C/c2c(N)n3nc(CC(=O)N4CCCC4)sc3nc2=O)C=CC1=O,1,84*,476
CC1CCCC(NC(=O)c2ccc3c(c2)OCO3)C1C (stereo not drawn),1,1,317
Cc1ccc(NC(=O)CSC2=C(C#N)C(c3ccco3)CC(=O)N2)cc1 (stereo not drawn),-2,99*,495
C[C@@]12C(=O)Nc3ccc(Cl)cc3C(=O)N1[C@H]1c3cc(Cl)ccc3OC[C@@H]1[C@@H]2c1ccccc1,17,2,211
Cc1ccc(-c2csc(N)n2)s1,8,99*,226
CC(C)c1nc(NCCO)c2nnn(Cc3ccccc3)c2n1,1,nt,375
O=C(NCC(c1ccco1)N1CCN(c2ccccc2)CC1)OCc1ccccc1 (stereo not drawn),0,23,135
CCCCN1C(=O)C(CC(=O)NC2CC2)CC(C(=O)N2CCOCC2)=C1C (stereo not drawn),2,nt,nt
O=C(CCc1ccccc1)NNC(=O)c1ccccc1Cl,2,-5,231
COc1ccc2cc(CN(Cc3ccco3)C(=S)NCC3CCCO3)c(=O)[nH]c2c1 (stereo not drawn),8,1,268
O=C(Nc1nnc(SCCN2CCOCC2)s1)C1CC(=O)N(c2ccccc2)C1 (stereo not drawn),-2,-5,405
COc1ccc(CNC(=O)c2cccc3c2C(=O)N(CC2CCCO2)C3)cc1 (stereo not drawn),-3,88*,725
CCC(CO)NCc1ccc(OCC(O)c2ccccc2)c(OC)c1 (stereo not drawn),0,-7,300
FC(F)(F)c1ccccc1NC(=S)N/N=C1\CC2CC=CC12 (stereo not drawn),6,nt,nt
COc1cc(/C=N/Nc2ccccc2)ccc1OC(=O)c1cccs1,nt,-11,456
SMILES,N-glyco inh,ALR inh,T cell modulator
O=C1NC(=O)C2C1C(c1cccs1)NN2Cc1ccccc1 (stereo not drawn),-1,98*,276
CC(=O)Nc1ccc(-c2csc(NC(C)c3ccccc3)n2)cc1 (stereo not drawn),0,3,429
CCn1c(SCC(=O)Nc2ccc(N(C)C)cc2)nnc1-c1cccc(C)c1,0,99*,215
CCOc1ccccc1NC(=O)CSc1nc(=O)n(CCN2CCOCC2)c2c1CCCC2,-1,1,487
CCC1(C)OC(=O)NN(c2ccc(C)cc2)C1(C)O (stereo not drawn),1,95*,147
COc1cccc(COC(=O)CCNC(=O)c2ccc(Br)cc2)c1OC,0,1,609
CCNc1nc(NC(C)C)nc(ON=C(C)C)n1,nt,-1,102
CC1CCCCN1S(=O)(=O)c1ccc(C(=O)Nc2nnc(C3=COCCO3)o2)cc1 (stereo not drawn),5,97*,401
COc1ccc(-c2noc3c2-c2nc(-c4cccc(C)c4)sc2CC3)cc1,-2,0,512
CCC(=O)Nc1nnc(SCc2ccccc2F)s1,0,-6,207
O=C(Nc1nc2ccc(F)cc2s1)C1CCCO1 (stereo not drawn),-6,99*,188
O=C(CSc1nccn(-c2ccc(Br)cc2)c1=O)NCc1ccccc1,-2,nt,426
O=C(NCCN1C(=O)S/C(=C\c2cccc(Cl)c2Cl)C1=O)C1=COCCO1,20,-1,190
Nc1nc(SCC(=O)N2CCN(c3ccc(F)cc3)CC2)n[nH]1,-1,94*,380
COc1cccc(-c2csc(NNC(=O)c3cccs3)n2)c1,0,96*,335

# Source: PubChem (several laboratories)
